Shown are actives, neighbours in structure and some others; about 1.3% of the full set was active somewhere.
CHT block: inhibits the human high affinity choline transporter. Q9GZV3. CHT-expressing cells, membrane potential dye, choline response; stronger effect = lower value. B-score at 10 µM. 310,000 tested, 0.86% active. AID 488975;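 active = B-score over 3 SD under the library average, and starting fluorescence ratio not unusually high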;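 note: choline stimulus applied at its EC90 after an EC20 pre-addition; B-score computed on integrated fluorescence ratio after choline addition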
Target sequence (Q9GZV3 whole entry, looked up): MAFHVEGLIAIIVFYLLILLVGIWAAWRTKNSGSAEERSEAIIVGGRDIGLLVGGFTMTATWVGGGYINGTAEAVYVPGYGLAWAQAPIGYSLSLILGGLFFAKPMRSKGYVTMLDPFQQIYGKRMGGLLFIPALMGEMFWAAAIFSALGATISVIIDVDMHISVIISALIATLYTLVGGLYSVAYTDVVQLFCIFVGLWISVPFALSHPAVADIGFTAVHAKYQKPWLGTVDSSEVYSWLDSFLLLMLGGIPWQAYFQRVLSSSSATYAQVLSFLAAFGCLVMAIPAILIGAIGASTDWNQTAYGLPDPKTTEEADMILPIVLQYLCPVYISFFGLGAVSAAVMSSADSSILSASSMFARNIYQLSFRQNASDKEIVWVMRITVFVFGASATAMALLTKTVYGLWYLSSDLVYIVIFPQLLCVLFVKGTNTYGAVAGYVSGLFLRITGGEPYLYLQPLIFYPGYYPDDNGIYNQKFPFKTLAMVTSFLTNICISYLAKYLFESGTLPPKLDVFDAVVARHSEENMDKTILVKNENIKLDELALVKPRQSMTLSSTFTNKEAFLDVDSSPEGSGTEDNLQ
procasp7 counter: activates human procaspase-7, counter-screen for procaspase-3 activators | P55210 | recombinant procaspase-7, Ac-DEVD-pNA absorbance 405 nm; D23A/D198A/D206A triple mutant, cannot self-cleave; scale: DMSO 0, 5 µM enzyme 100 | activation, % at 8.5 µM | 330,000 tested, 0.093% active | AID 463210;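 active = percent activation above the screen-wide mean plus 3 SD, cut at about 25% in these data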
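Assay system: Uncleavable procaspase-7 mutant enzyme; Input: 2 µM procaspase-7 mutant as dispensed; Also added: DEVD-pNA substrate; Medium: Zinc-free HEPES pH 7.4 with 300 mM NaCl, 0.01% Triton X-100; Timing: 1 h compound preincubation, 2 h substrate cleavage, 25 °C; Measured by: Epi-absorbance of released pNA at 405 nm, two timepoints.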
proCasp3 act: activators of human procaspase-3. P42574. recombinant procaspase-3 D3A, Ac-DEVD-pNA absorbance 405 nm. activation, % at 8.5 µM. 330,000 tested, 0.11% active. AID 463141;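 active = activation above the mean of all tested compounds plus 3 SD, cut at about 21% in these data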;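 note: 0% = DMSO alone and 100% = DMSO wells spiked with extra 5 µM PC-3 D3A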
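Test system: Procaspase-3 D3A mutant, all three cleavage aspartates alanine | Dosing: Single dose, 8.5 µM nominal compound, 0.8% DMSO | Schedule: 1 h preincubation, 2 h reaction | Technique: 405 nm absorbance of p-nitroaniline, reads at 0 and 120 min | Repeats: One well per compound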
CHT allo act: allosteric activators of human choline transporter CHT | Q9GZV3 | B-score at 10 µM | CHT-expressing cells, membrane potential dye, choline EC20; stronger effect = higher value; LV-AA mutant CHT in HEK293 cells | 310,000 tested, 0.49% active;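 active = initial fluorescence not abnormally high and integrated response B-score, plate-corrected, over 3 SD above library mean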
CHT activ conf: confirmation of human choline transporter (CHT) activators. shares compounds with CHT allo act. CHT-expressing cells, membrane potential dye fluorescence (FDSS); % of choline EC20–EC90 response window; HEK293 expressing CHT LV-AA mutant; choline added at its EC20. activation, % at 10 µM. 2,500 tested, 91% active;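 active = primary screen active, with duplicate mean activation above negative control mean plus 3 SD, cut at about 11% in these data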
HEK293 MP dye: CHT activator counter-screen hit in parental HEK293 cells; shares compounds with CHT allo act; membrane potential dye fluorescence (FDSS); measured after EC20 choline addition; ratio readout change at 10 µM, hits read low; 2,500 tested, 62% active;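 active = duplicate-averaged ratio beyond 3 SD from buffer wells, up or down, though filed actives are nearly all decreases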
* hit, by the source's call; i = inactive; / = no result shown.

SMILES	CHT block	procasp7 counter	proCasp3 act	CHT allo act	CHT activ conf	HEK293 MP dye
CCN(Cc1ccncc1)Cc1cn(C)nc1-c1ccc(Oc2ccccc2)cc1	i	-1	-2	i	19*	i
CCCCn1c(CCC(=O)O)nc2cc(S(=O)(=O)N3CCCC3)ccc21	/	-6	-2	/	/	/
CCCCCCCNC(=O)C1(CC2CC(c3ccc(Cl)cc3)=NO2)CCN(C(=O)c2cc(OCC)c(OCC)c(OCC)c2)CC1 (stereo not given)	i	6	10	i	/	/
Cc1ccc(S(=O)(=O)Oc2ccc(/C=C(/NC(=O)c3ccccc3)C(=O)NCC(=O)O)cc2)cc1	i	-30	-29	i	/	/
NC(=O)c1cc([N+](=O)[O-])ccc1NCc1cccc(N)c1	i	-9	4	i	/	/
COCCCNC(=O)CC1C[C@H](C(=O)N2CCCCC2)[C@@]2(CCc3ccccc3)c3[nH]c4ccc(OC)cc4c3CCN2C1=O (stereo not given in full)	/	4	2	/	/	/
COc1ccc(N2CCN(C(c3cc(OC)ccc3OC)c3nnnn3Cc3ccco3)CC2)cc1 (stereo not given)	i	-15	1	7.4*	21*	i
Cc1nc2c3cc(Cl)ccc3n(CCN3CCOCC3)c2s1	i	21	-2	i	15*	i
O=C(c1ccccc1F)N(Cc1ccc2c(c1)OCO2)Cc1cc2cc3c(cc2n2nnnc12)OCO3	i	2	5	i	15*	i
Cc1ccc2nc(Cl)c(CN(Cc3cccs3)C(=O)C3CC3)cc2c1	i	6	-7	i	/	/
CCOc1ccc(NC(=O)CN(C)C(=O)c2ccc3c(c2)C(=O)N(CCC(C)C)C3=O)cc1OCC	i	2	-6	i	/	/
CN(CCNC(=O)c1cn(C)c2ccc(S(=O)(=O)N(C)C)cc2c1=O)CCc1ccccc1	i	7	-2	i	23*	-26*
Cc1nn(C(C)C(=O)NCc2cccs2)c(=O)c2nn(-c3ccccc3)c(C)c12 (stereo not given)	i	6	-2	i	/	/
CCOc1ccc(-n2c(SCC(=O)NC)nnc2-c2ccco2)cc1	i	6	-1	i	/	/
O=C(O)CSCC(=O)NCc1c(Cl)cccc1Oc1ccccc1	i	0	11	i	/	/
Cn1c(=O)[nH]c(=O)c2c1nc(SCCN1CCCCC1)n2CCCc1ccccc1	i	-32	-23	i	53*	-54*
Cc1cc(C)nc(NC(=O)c2ccc(C)c([N+](=O)[O-])c2)n1	i	-1	-5	i	/	/
COc1ccc(OC)c(C(=O)COC(=O)C(CCSC)NC(=O)COc2ccccc2)c1 (stereo not given)	i	-10	4	i	26*	i
Cc1ccccc1OCC(=O)N/N=C1\SCC(=O)N1Cc1ccccc1	i	12	-3	i	/	/
CC(C)CCNC(=O)CN(Cc1ccc(F)cc1)C(=O)CCC(=O)Nc1ccccn1	i	-2	3	i	/	/
O=C(Cc1cccs1)N(Cc1ccco1)C1(C(=O)NC2CCCCC2)CCCCC1	i	-2	2	i	55*	i
COc1ccc(CCNCc2ccc(OCc3ccc(Cl)nc3)c(OC)c2)cc1OC	i	1	-8	7.8*	37*	i
O=C(CSc1ccc(-c2ccc(Cl)cc2)nn1)NC1CCCC1	i	-2	0	i	/	/
COc1ccc(CNC(=O)C(c2cccs2)N(Cc2ccco2)C(=O)Cc2cccs2)cc1 (stereo not given)	i	-9	-8	6.6*	26*	i
Cn1c(=O)c2c(SCCN3CCOCC3)nc(C3CCCC3)nc2n(C)c1=O	i	0	-3	7.4*	42*	-30*
SMILES	CHT block	procasp7 counter	proCasp3 act	CHT allo act	CHT activ conf	HEK293 MP dye
Cc1ccc(Cl)c(OCC(=O)Nc2ccccc2N2CCCCC2)c1	i	3	6	i	/	/
CC1CCCC(NC(=O)CCNC(=O)c2ccc(Cl)cc2)C1C (stereo not given)	i	6	-3	i	/	/
Cc1ccnc2nc(C(=O)Nc3nccs3)nn12	i	-7	4	i	40*	i
Cc1ccnc(NC(=O)C(C)N2C(=O)c3ccccc3S2(=O)=O)c1 (stereo not given)	i	11	1	10*	6	i
COc1ccc([C@H]2CC(=O)C=C(c3cc(Cl)ccc3C)C2)cc1	/	8	-4	/	/	/
CC(NC(=O)c1cc2c(=O)n3ccccc3nc2n(CC2CCCO2)c1=N)c1ccccc1 (stereo not given)	i	-9	-9	i	/	/
CC(C)CC(c1nnnn1C(C)(C)C)N1CCN(C2CCCC2)CC1 (stereo not given)	i	-2	-2	6.6*	15*	i
COC(=O)CN1C(c2cccc(Cl)c2)=Nc2ccc(Cl)cc2C1c1ccccc1 (stereo not given)	i	12	-5	i	30*	i
Cc1nn(-c2ccccc2)c(N)c1Sc1ccc([N+](=O)[O-])cc1	i	-17	2	6.9*	36*	i
Cc1c(NC(=O)CN2C(=O)NC(C)(c3ccc(Cl)cc3)C2=O)c(=O)n(-c2ccccc2)n1C (stereo not given)	i	2	8	i	/	/
Cc1nc(N2CCN(C)CC2)c2sc(=S)n(C)c2n1	i	4	9	i	33*	-50*
O=C1c2cccc3cccc(c23)C(=O)N1CCN1CCN(CC(O)COc2ccccc2)CC1 (stereo not given)	i	9	7	i	-1	i
CC1CCN(CCCn2c(SCC(=O)Nc3ccccc3Cl)nc3ccccc3c2=O)CC1	i	10	-5	6.4*	52*	-34*
O=S(=O)(c1ccccc1)N(CC1CO1)c1cc(Cl)ccc1Cl (stereo not given)	i	-8	-7	i	/	/
CCOC(=O)N1CCN(c2cc(NCCC(=O)O)c3c4c(onc24)-c2ccccc2C3=O)CC1	i	-10	2	i	26*	-60*
O=C(Nc1cc([N+](=O)[O-])ccc1F)C1CCN(S(=O)(=O)c2cccs2)CC1	/	6	4	/	/	/
CCCn1c(=N)c(C#N)cc2c(=O)n3ccccc3nc21	i	-24	-25	7*	48*	-64*
O=C(NCCc1ccc(F)cc1)c1cc([N+](=O)[O-])ccc1N1CCOCC1	i	0	3	i	2	i
CCCCCC(=O)Cc1cc(O)cc2c1C(=O)Oc1cc(O)c(C(=O)O)c(CCCCC)c1O2	i	-4	-1	i	30*	-50*
O=C(NCc1ccco1)c1ccc2c(c1)S(=O)(=O)c1ccccc1C2=O	i	2	2	8.6*	30*	i
Nc1ccc(Br)c[n+]1Cc1cccc2cccnc12	i	0	1	i	34*	-46*
Cc1nnc2c(N3CCN(CCO)CC3)nc3ccccc3n12	i	-4	-6	i	52*	-50*
CCN(C(=O)c1cccc(S(=O)(=O)N(C)C)c1)C12CC3CC(CC(C3)C1)C2	i	-8	1	9.7*	14*	i
